ChEMBL document CHEMBL1828552, “Synthesis and studies of novel 2-(4-cyano-3-trifluoromethylphenyl amino)-4-(quinoline-4-yloxy)-6-(piperazinyl/piperidinyl)-s-triazines as potential antimicrobial, antimycobacterial and anticancer agents” (2011)
Converted amounts (≈) assume the structure as drawn.

System: Escherichia coli
Assay: Antibacterial activity against 10^5 CFU/mL Escherichia coli MTCC 739 after 24 hrs by agar streak dilution method
Type: functional
Settings: MTCC 739, 24 h
Method in brief: (§1)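 Agar streak dilution. Stock 100 µg/mL in DMSO; graded amounts were mixed into molten nutrient agar and poured at 4–5 mm depth. Plates carried serial dilutions over […]. About 10⁵ CFU/mL of each bacterium was applied, and plates were incubated at 37 ± 1 °C for 24 h. MIC was read from the dilution series.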

**Q.** N#Cc1ccc(Nc2nc(Oc3ccnc4ccccc34)nc(N3CCOCC3)n2)cc1C(F)(F)F was tested. Which MIC did it give?
**A.** 100 µg/mL (≈ 203 µM)

System: Klebsiella pneumoniae
Assay: Antibacterial activity against 10^5 CFU/mL Klebsiella pneumoniae MTCC 109 after 24 hrs by agar streak dilution method
Type: functional
Settings: MTCC 109, 24 h
Method in brief: as §1

**Q.** How did the MIC turn out when N#Cc1ccc(Nc2nc(Oc3ccnc4ccccc34)nc(N3CCOCC3)n2)cc1C(F)(F)F was run?
**A.** 100 µg/mL (≈ 203 µM)

System: Proteus vulgaris
Assay: Antibacterial activity against 10^5 CFU/mL Proteus vulgaris MTCC 1771 after 24 hrs by disc diffusion technique
Type: functional
Settings: not given
Method in brief: (§2)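 Disc diffusion on Mueller–Hinton agar poured 5 mm deep. The surface was swabbed with a 10⁵ CFU/mL […] suspension. Filter-paper discs 6.25 mm in diameter were soaked in compound in DMSO and placed on the agar. Plates were incubated 24 h at 37 ± 1 °C, and the inhibition zone was measured in mm. A DMSO disc served as blank.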

**Q.** N#Cc1ccc(Nc2nc(Oc3ccnc4ccccc34)nc(N3CCOCC3)n2)cc1C(F)(F)F was tested. Which “inhibition zone (IZ)” value did it give?
**A.** 16 mm

System: Aspergillus niger
Assay: Antifungal activity against 10^5 CFU/mL Aspergillus niger MTCC 282 after 48 hrs by disc diffusion technique
Type: functional
Settings: not given

**Q.** N#Cc1ccc(Nc2nc(Oc3ccnc4ccccc34)nc(N3CCOCC3)n2)cc1C(F)(F)F was tested. Which “inhibition zone (IZ)” value did it give?
**A.** 13 mm

System: Aspergillus niger
Assay: Antifungal activity against 10^5 CFU/mL Aspergillus niger MTCC 282 after 48 hrs by agar streak dilution method
Type: functional
Settings: MTCC 282, 48 h
Method in brief: (§3)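 Agar streak dilution for fungi. Stock 100 µg/mL in DMSO; graded amounts were mixed into molten Sabouraud dextrose agar and poured at 4–5 mm depth. Serial dilutions ran over […]. About 10⁵ CFU/mL inoculum was applied, with incubation at 37 ± 1 °C for 48 h. MIC was read from the dilution series.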

**Q.** With N#Cc1ccc(Nc2nc(Oc3ccnc4ccccc34)nc(N3CCOCC3)n2)cc1C(F)(F)F as the compound, how does the MIC read?
**A.** 100 µg/mL (≈ 203 µM)

System: Bacillus cereus
Assay: Antibacterial activity against 10^5 CFU/mL Bacillus cereus MTCC 619 after 24 hrs by agar streak dilution method
Type: functional
Settings: MTCC 619, 24 h
Method in brief: as §1

**Q.** Which MIC does the source give for N#Cc1ccc(Nc2nc(Oc3ccnc4ccccc34)nc(N3CCOCC3)n2)cc1C(F)(F)F here?
**A.** 100 µg/mL (≈ 203 µM)

System: Pseudomonas aeruginosa
Assay: Antibacterial activity against 10^5 CFU/mL Pseudomonas aeruginosa MTCC 741 after 24 hrs by agar streak dilution method
Type: functional
Settings: MTCC 741, 24 h
Method in brief: as §1

**Q.** With N#Cc1ccc(Nc2nc(Oc3ccnc4ccccc34)nc(N3CCOCC3)n2)cc1C(F)(F)F as the compound, how does the MIC read?
**A.** 100 µg/mL (≈ 203 µM)

System: Shigella flexneri
Assay: Antibacterial activity against 10^5 CFU/mL Shigella flexneri MTCC 1457 after 24 hrs by agar streak dilution method
Type: functional
Settings: MTCC 1457, 24 h
Method in brief: as §1

**Q.** Which MIC does the source give for N#Cc1ccc(Nc2nc(Oc3ccnc4ccccc34)nc(N3CCOCC3)n2)cc1C(F)(F)F here?
**A.** 100 µg/mL (≈ 203 µM)

System: Bacillus cereus
Assay: Antibacterial activity against 10^5 CFU/mL Bacillus cereus MTCC 619 after 24 hrs by disc diffusion technique
Type: functional
Settings: not given
Method in brief: as §2

**Q.** N#Cc1ccc(Nc2nc(Oc3ccnc4ccccc34)nc(N3CCOCC3)n2)cc1C(F)(F)F was tested. Which “inhibition zone (IZ)” value did it give?
**A.** <10 mm

System: DU-145
Assay: Cytotoxicity against […] human DU145 cells after 48 hrs by SRB assay
Type: functional
Settings: DU-145, 48 h
Method in brief: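 SRB assay in DU-145 cells grown in RPMI 1640 with 10% FBS and 2 mM L-glutamine. Cells were plated and held 24 h before addition of four 10-fold concentrations. After 48 h, cells were TCA-fixed, stained with 0.4% SRB and read at 540 nm. GI50, TGI and LC50 were derived against time-zero and control wells; each value is the mean of three experiments.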

**Q.** With N#Cc1ccc(Nc2nc(Oc3ccnc4ccccc34)nc(N3CCOCC3)n2)cc1C(F)(F)F as the compound, how does the GI50 read?
**A.** 68.3 µM

**Q.** What about the LC50 (concentration giving 50% net cell kill relative to time zero) of the same compound?
**A.** > 100 µM

**Q.** And the TGI?
**A.** > 100 µM

System: Aspergillus clavatus
Assay: Antifungal activity against 10^5 CFU/mL Aspergillus clavatus MTCC 1323 after 48 hrs by agar streak dilution method
Type: functional
Settings: MTCC 1323, 48 h
Method in brief: as §3

**Q.** For N#Cc1ccc(Nc2nc(Oc3ccnc4ccccc34)nc(N3CCOCC3)n2)cc1C(F)(F)F, which MIC is on record?
**A.** 100 µg/mL (≈ 203 µM)

System: Salmonella typhi
Assay: Antibacterial activity against 10^5 CFU/mL Salmonella typhi MTCC 733 after 24 hrs by agar streak dilution method
Type: functional, Salmonella enterica subsp. enterica serovar Typhi
Settings: Salmonella enterica, MTCC 733, 24 h

**Q.** With N#Cc1ccc(Nc2nc(Oc3ccnc4ccccc34)nc(N3CCOCC3)n2)cc1C(F)(F)F as the compound, how does the MIC read?
**A.** 100 µg/mL (≈ 203 µM)

System: Proteus vulgaris
Assay: Antibacterial activity against 10^5 CFU/mL Proteus vulgaris MTCC 1771 after 24 hrs by agar streak dilution method
Type: functional
Settings: MTCC 1771, 24 h
Method in brief: as §1

**Q.** For N#Cc1ccc(Nc2nc(Oc3ccnc4ccccc34)nc(N3CCOCC3)n2)cc1C(F)(F)F, which MIC is on record?
**A.** 100 µg/mL (≈ 203 µM)

System: Pseudomonas aeruginosa
Assay: Antibacterial activity against 10^5 CFU/mL Pseudomonas aeruginosa MTCC 741 after 24 hrs by disc diffusion technique
Type: functional
Settings: not given
Method in brief: as §2

**Q.** How did the “inhibition zone (IZ)” value turn out when N#Cc1ccc(Nc2nc(Oc3ccnc4ccccc34)nc(N3CCOCC3)n2)cc1C(F)(F)F was run?
**A.** <10 mm

System: Aspergillus fumigatus
Assay: Antifungal activity against 10^5 CFU/mL Aspergillus fumigatus MTCC 343 after 48 hrs by agar streak dilution method
Type: functional
Settings: MTCC 343, 48 h
Method in brief: as §3

**Q.** N#Cc1ccc(Nc2nc(Oc3ccnc4ccccc34)nc(N3CCOCC3)n2)cc1C(F)(F)F was tested. Which MIC did it give?
**A.** 100 µg/mL (≈ 203 µM)

System: Salmonella typhi
Assay: Antibacterial activity against 10^5 CFU/mL Salmonella typhi MTCC 733 after 24 hrs by disc diffusion technique
Type: functional, Salmonella enterica subsp. enterica serovar Typhi
Settings: not given
Method in brief: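 Disc diffusion. Mueller-Hinton agar autoclaved 120 °C 30 min, poured 5 mm deep. Surface swabbed with 10⁵ CFU/mL suspension […]. 6.25 mm filter-paper discs soaked in compound in DMSO; DMSO-only disc as blank. Incubated 37 ± 1 °C, 24 h for bacteria or 48 h for fungi. Ciprofloxacin and ketoconazole discs as reference drugs. Inhibition zone measured in mm.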

**Q.** With N#Cc1ccc(Nc2nc(Oc3ccnc4ccccc34)nc(N3CCOCC3)n2)cc1C(F)(F)F as the compound, how does the “inhibition zone (IZ)” value read?
**A.** 13 mm

System: Aspergillus fumigatus
Assay: Antifungal activity against 10^5 CFU/mL Aspergillus fumigatus MTCC 343 after 48 hrs by disc diffusion technique
Type: functional
Settings: not given

**Q.** How did the “inhibition zone (IZ)” value turn out when N#Cc1ccc(Nc2nc(Oc3ccnc4ccccc34)nc(N3CCOCC3)n2)cc1C(F)(F)F was run?
**A.** <10 mm

System: Aspergillus clavatus
Assay: Antifungal activity against 10^5 CFU/mL Aspergillus clavatus MTCC 1323 after 48 hrs by disc diffusion technique
Type: functional
Settings: not given

**Q.** How did the “inhibition zone (IZ)” value turn out when N#Cc1ccc(Nc2nc(Oc3ccnc4ccccc34)nc(N3CCOCC3)n2)cc1C(F)(F)F was run?
**A.** 13 mm

System: Klebsiella pneumoniae
Assay: Antibacterial activity against 10^5 CFU/mL Klebsiella pneumoniae MTCC 109 after 24 hrs by disc diffusion technique
Type: functional
Settings: not given
Method in brief: as §2

**Q.** With N#Cc1ccc(Nc2nc(Oc3ccnc4ccccc34)nc(N3CCOCC3)n2)cc1C(F)(F)F as the compound, how does the “inhibition zone (IZ)” value read?
**A.** 14 mm

System: Escherichia coli
Assay: Antibacterial activity against 10^5 CFU/mL Escherichia coli MTCC 739 after 24 hrs by disc diffusion technique
Type: functional
Settings: not given
Method in brief: as §2

**Q.** For N#Cc1ccc(Nc2nc(Oc3ccnc4ccccc34)nc(N3CCOCC3)n2)cc1C(F)(F)F, which “inhibition zone (IZ)” value is on record?
**A.** <10 mm

System: Staphylococcus aureus
Assay: Antibacterial activity against 10^5 CFU/mL Staphylococcus aureus MTCC 96 after 24 hrs by disc diffusion technique
Type: functional
Settings: not given
Method in brief: as §2

**Q.** For N#Cc1ccc(Nc2nc(Oc3ccnc4ccccc34)nc(N3CCOCC3)n2)cc1C(F)(F)F, which “inhibition zone (IZ)” value is on record?
**A.** 14 mm

System: Shigella flexneri
Assay: Antibacterial activity against 10^5 CFU/mL Shigella flexneri MTCC 1457 after 24 hrs by disc diffusion technique
Type: functional
Settings: not given
Method in brief: as §2

**Q.** With N#Cc1ccc(Nc2nc(Oc3ccnc4ccccc34)nc(N3CCOCC3)n2)cc1C(F)(F)F as the compound, how does the “inhibition zone (IZ)” value read?
**A.** <10 mm

System: Candida albicans
Assay: Antifungal activity against 10^5 CFU/mL Candida albicans MTCC 183 after 48 hrs by agar streak dilution method
Type: functional
Settings: MTCC 183, 48 h
Method in brief: as §3

**Q.** N#Cc1ccc(Nc2nc(Oc3ccnc4ccccc34)nc(N3CCOCC3)n2)cc1C(F)(F)F was tested. Which MIC did it give?
**A.** 100 µg/mL (≈ 203 µM)

System: Candida albicans
Assay: Antifungal activity against 10^5 CFU/mL Candida albicans MTCC 183 after 48 hrs by disc diffusion technique
Type: functional
Settings: not given

**Q.** How did the “inhibition zone (IZ)” value turn out when N#Cc1ccc(Nc2nc(Oc3ccnc4ccccc34)nc(N3CCOCC3)n2)cc1C(F)(F)F was run?
**A.** 13 mm

System: Staphylococcus aureus
Assay: Antibacterial activity against 10^5 CFU/mL Staphylococcus aureus MTCC 96 after 24 hrs by agar streak dilution method
Type: functional
Settings: MTCC 96, 24 h
Method in brief: as §1

**Q.** Which MIC does the source give for N#Cc1ccc(Nc2nc(Oc3ccnc4ccccc34)nc(N3CCOCC3)n2)cc1C(F)(F)F here?
**A.** 100 µg/mL (≈ 203 µM)
